Data on one compound can be found in ChEMBL document CHEMBL2346497, “Synthesis of novel cognition enhancers with pyrazolo[5,1-c][1,2,4]benzotriazine core acting at γ-aminobutyric acid type A (GABA(A)) receptor” (Bioorg Med Chem, 2013).

The source made the active and inactive calls. The rule behind the calls is not given here.

The nature of experiment [1]: Displacement of [3H]Ro15-1788 from GABA-A receptor benzodiazepine binding site in bovine cerebral cortex membranes after 1 hr. The format is cell membranes, Bos taurus, Membrane.
The subject of experiment [2] is Rattus norvegicus. In words: Induction of acetylcholine release in Harlan Wistar rat parietal cortex at 10 mg/kg, ip measured within 120 mins by microdialysis method. The format is functional, organism-based. Details: dose 10 mg/kg. The procedure, abridged: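 Microdialysis in the parietal cortex of male Wistar rats, with a horizontal tube implanted at AP 0.5 mm and H 2.3 mm from bregma. One day after surgery the tube was perfused with Ringer containing physostigmine. After a 1 h settling period, 20-min fractions were collected into HCl. Drug was given ip in 1% CMC at time 0. ACh was measured by HPLC with electrochemical detection, n = 6 rats.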

The target of experiment [3] is T1, GABA-A receptor; alpha-1/beta-2/gamma-2 (Homo sapiens, UniProt P14867+P18507+P47870).
T1 sequence (P14867 whole entry): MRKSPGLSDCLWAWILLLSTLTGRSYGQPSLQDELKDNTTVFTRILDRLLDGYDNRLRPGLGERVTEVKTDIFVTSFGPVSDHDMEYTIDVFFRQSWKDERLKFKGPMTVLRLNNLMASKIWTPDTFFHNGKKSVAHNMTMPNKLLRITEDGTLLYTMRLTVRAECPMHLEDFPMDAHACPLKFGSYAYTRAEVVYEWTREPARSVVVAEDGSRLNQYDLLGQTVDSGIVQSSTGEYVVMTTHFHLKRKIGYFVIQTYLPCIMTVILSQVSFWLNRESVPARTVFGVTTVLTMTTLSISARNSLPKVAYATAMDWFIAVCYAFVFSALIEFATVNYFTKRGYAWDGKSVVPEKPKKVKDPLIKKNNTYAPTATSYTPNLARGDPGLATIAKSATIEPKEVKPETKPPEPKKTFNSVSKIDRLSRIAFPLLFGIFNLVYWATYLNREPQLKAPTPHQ
T1 sequence (P47870 whole entry): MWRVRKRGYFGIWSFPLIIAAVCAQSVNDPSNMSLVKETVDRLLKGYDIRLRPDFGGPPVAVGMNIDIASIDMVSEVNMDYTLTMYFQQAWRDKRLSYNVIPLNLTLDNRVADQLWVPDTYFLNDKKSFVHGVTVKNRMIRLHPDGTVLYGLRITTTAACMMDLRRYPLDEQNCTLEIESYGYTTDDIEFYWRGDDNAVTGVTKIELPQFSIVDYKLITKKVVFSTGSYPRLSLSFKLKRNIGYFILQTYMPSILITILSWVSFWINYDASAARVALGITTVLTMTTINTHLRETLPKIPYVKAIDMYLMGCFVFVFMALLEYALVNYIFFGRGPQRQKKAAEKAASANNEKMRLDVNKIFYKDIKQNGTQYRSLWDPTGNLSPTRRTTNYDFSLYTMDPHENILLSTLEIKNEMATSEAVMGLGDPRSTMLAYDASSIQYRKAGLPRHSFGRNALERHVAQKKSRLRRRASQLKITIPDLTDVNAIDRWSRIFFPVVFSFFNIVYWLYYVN
T1 sequence (P18507 whole entry): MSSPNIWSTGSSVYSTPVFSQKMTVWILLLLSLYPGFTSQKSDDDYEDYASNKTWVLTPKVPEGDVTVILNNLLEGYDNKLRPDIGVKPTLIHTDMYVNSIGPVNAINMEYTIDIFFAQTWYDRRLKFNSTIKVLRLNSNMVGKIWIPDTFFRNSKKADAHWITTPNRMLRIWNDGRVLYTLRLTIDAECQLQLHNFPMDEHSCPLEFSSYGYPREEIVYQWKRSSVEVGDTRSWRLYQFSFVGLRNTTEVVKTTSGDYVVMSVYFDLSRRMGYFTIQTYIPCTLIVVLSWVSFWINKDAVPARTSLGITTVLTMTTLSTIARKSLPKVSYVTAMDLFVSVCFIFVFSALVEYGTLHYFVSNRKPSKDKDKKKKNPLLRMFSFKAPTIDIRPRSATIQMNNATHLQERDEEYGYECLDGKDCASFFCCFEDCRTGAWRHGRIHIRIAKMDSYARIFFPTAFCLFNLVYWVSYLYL
As to the kind of experiment: Displacement of [3H]Ro15-1788 from recombinant GABA-A alpha1beta2gamma2 receptor benzodiazepine binding site (unknown origin) after 1 hr. The class given is protein-complex assay. The procedure, abridged: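 Membranes came from clonal mammalian cell lines expressing α1β2γ2, α2β2γ2 or α5β3γ2 receptors, grown in MEM/EBSS with 10% FCS at 37 °C. Membranes were resuspended in 10 mM potassium phosphate, pH 7.4, with 100 mM KCl. Assays used 1–2 nM [3H]Ro15-1788 and test compound from 10^-9 to 10^-5 M, at least six concentrations. Diazepam at 10^-5 M defined nonspecific binding. Incubation ran 1 h at 4 °C. Single-point % inhibition was measured at 10 µM, and Ki by curve fitting; n = 5, in duplicate.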

Experiment [4] has as its system Mus musculus. As to the kind of experiment: Anticonvulsant activity in CD1 albino mouse assessed as protection against pentylenetetrazole-induced convulsions at 10 mg/kg, po administered 30 mins prior to pentylenetetrazole challenge measured over 30 mins (reference value: 7.1%). The class given is functional.
The test system of experiment [5] is Mus musculus. As to the kind of experiment: Anxiolytic activity in CD1 albino mouse assessed as increase in time spent in illuminated side at 3 to 10 mg/kg, po administered 30 mins prior to testing measured for 5 mins by light-dark box test. The format is functional, organism-based. The procedure, abridged:
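Light/dark box: two equal acrylic compartments, one lit by a 60 W lamp, joined by a floor-level opening. Male CD-1 mice were dosed po in 1% CMC 30 min before the test, then placed in the centre of the lit side facing away from the dark side. Over 5 min, transfers and time in the light side were recorded, n = 8 mice per group.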

Experiment [6] relates to Rattus norvegicus. As to the kind of experiment: Procognitive effect in Harlan Wistar rat assessed as decrease in exploring time of unfamiliar rat during social investigatory behaviour at 1 to 10 mg/kg, po administered 30 mins prior to testing measured for 5 mins by social learning test relative to control. The class given is functional, organism-based.
Experiment [7] deals with Rattus norvegicus. As to the kind of experiment: Procognitive effect in Harlan Wistar rat assessed as exploring time of familiar rat during social investigatory behaviour at 3 mg/kg, po administered 30 mins prior to testing measured for 5 mins by social learning test (reference value: 27.6 secs). The format is functional.
Experiment [8] deals with Rattus norvegicus. In words: Procognitive effect in Harlan Wistar rat assessed as exploring time of familiar rat during social investigatory behaviour at 10 mg/kg, po administered 30 mins prior to testing measured for 5 mins by social learning test (reference value: 27.6 secs). The class given is functional.
The subject of experiment [9] is Mus musculus. In words: Antiamnesic activity in CD1 albino mouse assessed as reversal of scopolamine-induced amnesia at 1 mg/kg, po administered 30 mins prior to scopolamine challenge measured after 24 hrs by passive avoidance test. The format is functional, organism-based. Details: dose 1 mg/kg. The procedure, abridged:
(§1)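 Step-through passive avoidance in male CD-1 mice (22–24 g). Test drugs were given po, suspended in 1% carboxymethylcellulose at 10 ml/kg, 30 min before the training session. For the antiamnesic arm, scopolamine 1.5 mg/kg was injected immediately after punishment. Retention latency was compared with CMC-treated controls, n = 10–12 mice per group.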

The subject of experiment [10] is Mus musculus. As to the kind of experiment: Cognitive enhancing effect in CD1 albino mouse assessed as increase in retention latency at 1 to 10 mg/kg, po administered 30 mins prior to testing measured after 24 hrs by passive avoidance test relative to control. The class given is functional, organism-based. The procedure, abridged: as §1

As for `Cc1cnn2c1n[n+]([O-])c1ccc(OCc3ccncc3)cc12`, the Ki in [1] was 24.1 nM; in experiment [3], 22.7 nM. Also, the outcome in the experiment on Rattus norvegicus [2], with Mus musculus [5] and with Rattus norvegicus [6] was inactive. In addition, the Activity with Mus musculus [4] turned out to be 0%. For the same compound, the Time is reported as 43.2 s in the experiment with Rattus norvegicus [7] and 41.4 s in the experiment with Rattus norvegicus [8]. Moreover, the result in the experiment on Mus musculus [9] and in the experiment with Mus musculus [10] was Active.
